# Active and inactive are the calls of the source. The calls are words filed in the database; no cut-off is given here.
# Experiments:
# [1] = Binding affinity to 5'FAM-labeled Precursor microRNA-372 (unknown origin) assessed as dissociation constant incubated for 4 hrs by fluorescence-based assay
# In short: (§1)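 Each 5'-FAM-labelled pre-miRNA (10 nM) was folded in 20 mM Tris-HCl pH 7.4, 12 mM NaCl, 1 mM DTT by heating at 90°C for 2 min, holding at 4°C for 10 min and returning to room temperature over 15 min. Ligand was added in 15 dilutions (0.030 nM–0.5 mM). Fluorescence (ex 485, em 535 nm) was read after 4 h. Runs were in duplicate, repeated at least three times, and KD came from a 1:1 binding model.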
# [2] = Binding affinity to 5'FAM-labeled Precursor microRNA-372 (unknown origin) assessed as dissociation constant incubated for 4 hrs in presence of tRNA by fluorescence-based assay
# In short: (§2)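 KD was measured with 10 nM folded 5'-FAM-pre-miR-372 in 20 mM Tris-HCl pH 7.4, 12 mM NaCl, 1 mM DTT, with 100 eq. competitor added to the RNA. Competitor was tRNA or duplex DNA from two 15-mer strands annealed at 90°C for 5 min then slowly cooled. Ligand was added in 15 dilutions (0.030 nM–0.5 mM) and fluorescence (ex 485, em 535 nm) read after 4 h. A 1:1 model was fitted.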
# [3] = Selectivity ratio of Kd for binding affinity to 5'FAM-labeled Precursor microRNA-372 (unknown origin) in presence of tRNA to Kd for binding affinity to 5'FAM-labeled Precursor microRNA-372 (unknown origin)
# [4] = Binding affinity to 5'FAM-labeled Precursor microRNA-372 (unknown origin) assessed as dissociation constant incubated for 4 hrs in presence of DNA by fluorescence-based assay; in short: as §2
# [5] = Selectivity ratio of Kd for binding affinity to 5'FAM-labeled Precursor microRNA-372 (unknown origin) in presence of DNA to Kd for binding affinity to 5'FAM-labeled Precursor microRNA-372 (unknown origin)
# [6] = Inhibition of Precursor microRNA-372 in human HEK293 cell lysate assessed as inhibition of Dicer-induced pre-miR-372 maturation by measuring fluorescence incubated for 4 hrs by FRET Dicer assay; type: subcellular
# In short: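 The FRET cleavage assay used 50 nM pre-miR-372 beacon (5'-FAM, 3'-dabcyl), with HEK293 whole-cell lysate in place of recombinant enzyme. Inhibitor was preincubated with the beacon for 30 min at room temperature. After 4 h at 37°C the fluorescence rise (ex 485, em 535 nm) was measured. IC50 was obtained by nonlinear regression.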
# [7] = Inhibition of 5'FAM-labeled and 3'DAB-labeled Precursor microRNA-372 (unknown origin) assessed as inhibition of Dicer-induced pre-miR-372 cleavage by measuring fluorescence incubated for 4 hrs in presence of human recombinant Dicer by FRET Dicer assay
# In short: (§3)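 The pre-miRNA beacon (50 nM; 5'-FAM, 3'-dabcyl) in 20 mM Tris-HCl pH 7.4, 12 mM NaCl, 1 mM DTT was preincubated with inhibitor (12 dilutions) for 30 min at room temperature. Human recombinant Dicer was then added. After 4 h at 37°C the fluorescence increase (ex 485, em 535 nm) was read. Assays were in duplicate, repeated three times, and IC50 was obtained by nonlinear regression.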
# [8] = Inhibition of 5'FAM-labeled and 3'DAB-labeled Precursor microRNA-18a (unknown origin) assessed as inhibition of Dicer-induced pre-miR-18a cleavage by measuring fluorescence incubated for 4 hrs in presence of human recombinant Dicer by FRET Dicer assay; in short: as §3
# [9] = Inhibition of 5'FAM-labeled and 3'DAB-labeled Precursor microRNA-148a (unknown origin) assessed as inhibition of Dicer-induced pre-miR-148a cleavage by measuring fluorescence incubated for 4 hrs in presence of human recombinant Dicer by FRET Dicer assay; in short: as §3
# [10] = Binding affinity to 5'FAM-labeled Precursor microRNA-18a (unknown origin) incubated for 4 hrs by fluorescence-based assay; in short: as §1
# [11] = Binding affinity to 5'FAM-labeled Precursor microRNA-148a (unknown origin) incubated for 4 hrs by fluorescence-based assay; in short: as §1
SMILES,Kd [1] [µM],Kd [2] [µM],Selectivity ratio [3],Kd [4] [µM],Selectivity ratio [5],IC50 [6] [µM],IC50 [7] [µM],IC50 [8] [µM],IC50 [9] [µM],Activity [10],Activity [11]
NC[C@@H]1O[C@H](O[C@H]2[C@@H](O)[C@H](O[C@@H]3[C@@H](O)[C@H](N)C[C@H](N)[C@H]3O[C@H]3O[C@H](CN)[C@@H](O)[C@H](O)[C@H]3N)O[C@@H]2Cn2cc(Cn3cnc(-c4cccc(NC(=O)c5ccccc5)c4)c3)nn2)[C@H](N)[C@@H](O)[C@@H]1O,0.0189,0.0208,1.1,0.0244,1.3,20.4,8.3,–,–,–,–
Nc1ccn(Cc2cn(CCO[C@H]3[C@H](O)[C@@H](O)[C@H](N)C[C@@H]3N)nn2)c(=O)n1,101,> 1000,–,> 1000,–,–,–,–,–,–,–
N[C@@H]1C[C@H](N)[C@@H](OCCn2cc(Cn3ccc(O)nc3=O)nn2)[C@H](O)[C@H]1O,17.1,> 1000,–,> 1000,–,–,–,–,–,–,–
N[C@@H]1C[C@H](N)[C@@H](O)[C@H](O)[C@H]1O,> 1000,–,–,–,–,–,–,–,–,–,–
CCCCNC(=O)Nc1cccc(-c2cn(Cc3cn(C[C@H]4O[C@@H](O[C@@H]5[C@@H](O)[C@H](N)C[C@H](N)[C@H]5O[C@H]5O[C@H](CN)[C@@H](O)[C@H](O)[C@H]5N)[C@H](O)[C@@H]4O[C@H]4O[C@@H](CN)[C@@H](O)[C@H](O)[C@H]4N)nn3)cn2)c1,0.0461,0.0164,1.1,0.0222,1.5,–,25.6,–,–,–,–
N[C@@H]1C[C@H](N)[C@@H](OCCn2cc(CCC(=O)NCC(=O)Nc3nc(-c4ccccc4)cs3)nn2)[C@H](O)[C@H]1O,5.13,8.56,1.7,11,2.1,–,74.9,89.5,85.3,Active,Active

# Second part, the molecule after the results:
Kd [1] [µM],Kd [2] [µM],Selectivity ratio [3],Kd [4] [µM],Selectivity ratio [5],IC50 [6] [µM],IC50 [7] [µM],IC50 [8] [µM],IC50 [9] [µM],Activity [10],Activity [11],SMILES
6.78,8.51,1.3,9.02,1.3,–,> 100,177,> 500,Active,Active,N[C@@H]1C[C@H](N)[C@@H](OCCn2cc(Cn3cnc(-c4cccc(NC(=O)c5ccc6ccccc6c5)c4)c3)nn2)[C@H](O)[C@H]1O
0.627,2.64,–,2.96,–,29.5,12.6,–,–,Active,Active,N[C@@H]1C[C@H](N)[C@@H](OCCn2cc(Cn3cnc(-c4cccc(NC(=O)c5ccccc5)c4)c3)nn2)[C@H](O)[C@H]1O
11.1,> 1000,–,47.1,4.2,–,–,–,–,–,–,Nc1ncnc2c1ncn2Cc1cn(CCO[C@H]2[C@H](O)[C@@H](O)[C@H](N)C[C@@H]2N)nn1
3.53,3.92,1.1,4.27,1.2,> 500,81.1,20.3,18.2,Active,Active,Nc1cccc(-c2cn(Cc3cn(CCO[C@H]4[C@H](O)[C@@H](O)[C@H](N)C[C@@H]4N)nn3)cn2)c1
1.62,3.65,2.2,2.11,1.3,–,72.4,–,–,–,–,CCCCNC(=O)Nc1cccc(-c2cn(Cc3cn(CCO[C@H]4[C@H](O)[C@@H](O)[C@H](N)C[C@@H]4N)nn3)cn2)c1
